The target in experiment [1] is T1, Alpha-1A adrenergic receptor (Homo sapiens, UniProt P35348).
T1 sequence (P35348 whole entry): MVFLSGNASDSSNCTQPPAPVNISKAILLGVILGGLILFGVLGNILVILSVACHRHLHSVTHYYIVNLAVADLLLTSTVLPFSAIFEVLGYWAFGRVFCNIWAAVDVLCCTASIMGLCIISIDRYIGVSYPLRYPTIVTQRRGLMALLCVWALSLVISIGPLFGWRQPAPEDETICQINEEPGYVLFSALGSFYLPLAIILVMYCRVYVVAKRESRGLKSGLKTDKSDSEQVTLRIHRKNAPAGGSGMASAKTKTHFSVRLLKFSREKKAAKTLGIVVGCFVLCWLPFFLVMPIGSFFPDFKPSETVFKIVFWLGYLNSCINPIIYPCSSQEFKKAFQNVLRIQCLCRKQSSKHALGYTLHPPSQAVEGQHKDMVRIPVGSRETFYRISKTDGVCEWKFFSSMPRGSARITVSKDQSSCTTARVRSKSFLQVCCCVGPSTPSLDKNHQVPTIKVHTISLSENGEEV
Nature of the experiment: Inhibition of [3H]prazosin binding to cloned human Alpha-1A adrenergic receptor in CHO cells (chinese hamster ovary cells). The format is cell-based. The procedure, abridged:
(§1)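 Membranes from CHO cells expressing cloned human α1a, α1b or α1d subtypes, [3H]prazosin competition binding.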

In experiment [2] the target is T2, Alpha-1B adrenergic receptor (Homo sapiens, UniProt P35368).
T2 sequence (P35368 whole entry): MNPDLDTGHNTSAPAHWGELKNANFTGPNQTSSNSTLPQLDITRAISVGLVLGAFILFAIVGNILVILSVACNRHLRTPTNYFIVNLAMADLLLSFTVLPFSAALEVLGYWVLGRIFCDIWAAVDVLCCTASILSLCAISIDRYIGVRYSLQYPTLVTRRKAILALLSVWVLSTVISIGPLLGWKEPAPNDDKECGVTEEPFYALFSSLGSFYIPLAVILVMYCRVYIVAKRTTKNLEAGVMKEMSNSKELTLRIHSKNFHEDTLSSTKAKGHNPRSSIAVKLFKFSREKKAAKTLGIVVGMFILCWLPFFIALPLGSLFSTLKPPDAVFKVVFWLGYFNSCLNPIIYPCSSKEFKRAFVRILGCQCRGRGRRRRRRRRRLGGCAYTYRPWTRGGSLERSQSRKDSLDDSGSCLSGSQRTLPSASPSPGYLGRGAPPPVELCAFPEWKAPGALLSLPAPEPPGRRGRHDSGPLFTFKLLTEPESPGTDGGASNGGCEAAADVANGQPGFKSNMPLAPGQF
Briefly: Inhibition of [3H]-prazosin binding to cloned human Alpha-1B adrenergic receptor in CHO cells (chinese hamster ovary cells). The format is cell-based. The procedure, abridged: as §1

The target in experiment [3] is T3, 5-hydroxytryptamine receptor 1A (Homo sapiens, UniProt P08908).
T3 sequence (P08908 whole entry): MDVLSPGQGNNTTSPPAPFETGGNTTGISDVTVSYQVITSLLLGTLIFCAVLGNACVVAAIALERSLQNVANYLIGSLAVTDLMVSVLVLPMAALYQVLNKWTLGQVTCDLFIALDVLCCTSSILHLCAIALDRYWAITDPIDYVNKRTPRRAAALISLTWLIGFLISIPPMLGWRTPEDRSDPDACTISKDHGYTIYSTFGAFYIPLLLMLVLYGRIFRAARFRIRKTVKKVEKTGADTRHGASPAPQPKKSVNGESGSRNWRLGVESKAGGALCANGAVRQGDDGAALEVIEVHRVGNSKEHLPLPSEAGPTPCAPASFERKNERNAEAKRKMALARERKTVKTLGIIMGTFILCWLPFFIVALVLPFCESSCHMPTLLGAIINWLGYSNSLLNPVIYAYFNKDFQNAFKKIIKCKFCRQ
Nature of the experiment: Inhibition of [3H]8-OH-DPAT binding to 5-hydroxytryptamine 1A receptor serotonergic receptor in human HeLa cells. In kind it is cell-based. Summed up: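 Membranes from HeLa cells expressing the cloned human 5-HT1A receptor, [3H]-8-OH-DPAT competition binding.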

Experiment [4] can be described thus: Thiol induced NO generation, through griess reaction expressed as % NO2- in presence of 5*10e-4 M L-cysteine. Summed up: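 Compound in DMSO diluted to 10^-4 M final in 1:1 v/v 50 mM phosphate buffer (pH 7.4)/MeOH containing 5 × 10^-4 M L-cysteine. Held 1 h at 37 °C, then treated with Griess reagent. Nitrite reported as % NO2- (mol/mol).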
In general terms: The Griess reaction detects nitrite, a stable product of nitric oxide.

Experiment [5] addresses T4, Alpha-1D adrenergic receptor (Homo sapiens, UniProt P25100).
T4 sequence (P25100 whole entry): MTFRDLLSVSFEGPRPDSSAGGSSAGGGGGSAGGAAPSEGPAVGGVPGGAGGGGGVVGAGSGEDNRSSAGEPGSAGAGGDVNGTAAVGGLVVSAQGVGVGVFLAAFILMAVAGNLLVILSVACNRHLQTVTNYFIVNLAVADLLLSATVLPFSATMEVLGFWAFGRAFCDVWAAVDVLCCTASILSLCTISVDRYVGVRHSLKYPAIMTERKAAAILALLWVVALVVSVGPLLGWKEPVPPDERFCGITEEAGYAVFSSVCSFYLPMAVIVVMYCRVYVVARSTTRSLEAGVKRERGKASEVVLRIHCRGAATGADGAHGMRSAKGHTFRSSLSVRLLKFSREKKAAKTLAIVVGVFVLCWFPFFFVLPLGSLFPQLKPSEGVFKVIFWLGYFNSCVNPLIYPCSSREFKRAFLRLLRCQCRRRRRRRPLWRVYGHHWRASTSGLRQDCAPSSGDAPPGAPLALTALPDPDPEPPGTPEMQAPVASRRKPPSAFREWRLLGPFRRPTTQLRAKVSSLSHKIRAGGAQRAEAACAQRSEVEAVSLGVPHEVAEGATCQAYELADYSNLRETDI
Nature of the experiment: Inhibition of [3H]-prazosin binding to cloned human Alpha-1D adrenergic receptor in CHO cells (chinese hamster ovary cells). The format is cell-based. The procedure, abridged:
as §1

Experiment [6] addresses T5, Alpha-1A adrenergic receptor (Rattus norvegicus, UniProt P43140).
T5 sequence (P43140 whole entry): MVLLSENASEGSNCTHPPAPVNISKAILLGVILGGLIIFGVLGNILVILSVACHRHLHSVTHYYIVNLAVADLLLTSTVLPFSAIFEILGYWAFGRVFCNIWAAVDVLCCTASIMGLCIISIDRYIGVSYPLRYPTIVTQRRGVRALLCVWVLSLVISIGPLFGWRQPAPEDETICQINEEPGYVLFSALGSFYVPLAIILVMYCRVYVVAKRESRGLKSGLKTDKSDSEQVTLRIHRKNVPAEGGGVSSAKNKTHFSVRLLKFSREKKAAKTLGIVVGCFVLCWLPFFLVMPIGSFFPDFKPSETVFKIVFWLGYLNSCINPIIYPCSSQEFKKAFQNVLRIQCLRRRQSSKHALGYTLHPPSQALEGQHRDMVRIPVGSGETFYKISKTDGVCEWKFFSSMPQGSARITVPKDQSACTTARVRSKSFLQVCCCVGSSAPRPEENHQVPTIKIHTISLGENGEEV
Briefly: Functional Alpha-1A adrenergic receptor antagonistic activity of noradrenaline induced contractions in prostatic portion of rat vas deferens. The format is tissue-based. Particulars: read-out: pA2 (converted). The procedure, abridged: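 Rat vas deferens, prostatic portion. Cumulative noradrenaline concentration-response curves were run with and without antagonist. pA2 came from 6-14 determinations. Where two antagonist concentrations were used and gave similar pA2, antagonism was taken as competitive; otherwise an apparent pA2 was taken at one concentration. Where NO relaxation appeared, 1 µM ODQ was added at least 10 min before the antagonist.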

In experiment [7] the target is T6, Adrenergic receptor alpha-2 (Rattus norvegicus, UniProt P22086+P19328+P22909).
T6 sequence (P22086 whole entry): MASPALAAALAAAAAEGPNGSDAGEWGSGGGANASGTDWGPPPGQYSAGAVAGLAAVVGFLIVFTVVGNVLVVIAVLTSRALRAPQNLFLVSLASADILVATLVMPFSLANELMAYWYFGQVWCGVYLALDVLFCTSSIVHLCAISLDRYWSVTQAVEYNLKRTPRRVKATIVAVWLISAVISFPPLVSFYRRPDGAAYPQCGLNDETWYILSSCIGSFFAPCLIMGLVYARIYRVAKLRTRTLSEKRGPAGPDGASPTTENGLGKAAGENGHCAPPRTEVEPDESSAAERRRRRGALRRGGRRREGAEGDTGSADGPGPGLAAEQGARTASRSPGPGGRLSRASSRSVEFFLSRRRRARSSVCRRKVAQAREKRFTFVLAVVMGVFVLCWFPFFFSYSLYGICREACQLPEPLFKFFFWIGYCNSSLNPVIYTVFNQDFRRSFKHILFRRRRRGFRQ
T6 sequence (P19328 whole entry): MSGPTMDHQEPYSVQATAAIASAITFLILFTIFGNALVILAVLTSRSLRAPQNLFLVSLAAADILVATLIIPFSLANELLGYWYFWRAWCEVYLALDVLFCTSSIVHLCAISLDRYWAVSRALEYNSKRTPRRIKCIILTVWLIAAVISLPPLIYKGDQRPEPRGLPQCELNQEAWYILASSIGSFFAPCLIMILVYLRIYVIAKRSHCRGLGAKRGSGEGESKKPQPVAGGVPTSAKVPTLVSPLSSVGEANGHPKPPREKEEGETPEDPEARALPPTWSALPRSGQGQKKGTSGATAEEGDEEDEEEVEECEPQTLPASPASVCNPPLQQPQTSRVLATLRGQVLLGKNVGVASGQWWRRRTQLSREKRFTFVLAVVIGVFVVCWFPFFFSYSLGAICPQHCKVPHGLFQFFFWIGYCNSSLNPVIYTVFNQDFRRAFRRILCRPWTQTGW
T6 sequence (P22909 whole entry): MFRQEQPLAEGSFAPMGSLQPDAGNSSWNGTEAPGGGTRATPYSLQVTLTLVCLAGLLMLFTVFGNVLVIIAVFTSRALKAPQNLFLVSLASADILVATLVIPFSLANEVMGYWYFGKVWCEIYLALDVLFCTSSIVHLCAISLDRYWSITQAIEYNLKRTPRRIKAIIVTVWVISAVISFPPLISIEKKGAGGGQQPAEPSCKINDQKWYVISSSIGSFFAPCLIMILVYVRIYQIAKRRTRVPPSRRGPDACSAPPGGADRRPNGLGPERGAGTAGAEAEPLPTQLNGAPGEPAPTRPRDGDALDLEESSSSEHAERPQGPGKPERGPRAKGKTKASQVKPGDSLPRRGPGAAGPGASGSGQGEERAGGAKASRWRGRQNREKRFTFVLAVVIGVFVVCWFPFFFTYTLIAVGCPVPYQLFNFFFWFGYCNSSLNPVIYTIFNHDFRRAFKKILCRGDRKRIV
Nature of the experiment: Inhibition of [3H]- rauwolscine binding to alpha-2 adrenergic receptor in membrane of rat cerebral cortex. In kind it is tissue-based. Summed up: (§2)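 Native α2 receptors in rat cerebral cortex membranes, competition binding with [3H]rauwolscine.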

In experiment [8] the target is T2, Alpha-1B adrenergic receptor. Nature of the experiment: Inhibition of [3H]prazosin binding to cloned human Alpha-1B adrenergic receptor in CHO cells (chinese hamster ovary cells). In kind it is cell-based. The procedure, abridged:
as §1

For experiment [9], the target named is T6, Adrenergic receptor alpha-2. Briefly: Inhibition of [3H]- rauwolscine binding to alpha-2 adrenergic receptor in rat cerebral cortex. In kind it is tissue-based. Summed up: as §2

Molecules are shown by their SMILES.

As to `Cc1c(-c2ccccc2)oc2c(C(=O)NCCCN3CCN(c4ccccc4OCc4no[n+]([O-])c4C#N)CC3)cccc2c1=O`, the Ki (as a rule, a measure of affinity in units of concentration, obtained from inhibition or displacement) in experiment [1] came to 0.73 nM; in experiment [2], 6.5 nM; in experiment [3] it was 2.2 nM; in experiment [5] it was 3.9 nM; in experiment [7], 81.1 nM. Moreover, the NO2- (mol/mol) in experiment [4] came out at 32.3%. Also, the Kb in experiment [6] was 34.7 nM.

For `Cc1c(-c2ccccc2)oc2c(C(=O)NCCCN3CCN(c4ccccc4OCCCO[N+](=O)[O-])CC3)cccc2c1=O`, the Ki was found to be 0.094 nM in experiment [1]; 1.2 nM in [2]; 7.2 nM in [3]; 3.5 nM in [5]; 81.8 nM in [7]. Further, in experiment [4], the NO2- (mol/mol) is less than 1%. The Kb in experiment [6] is 2.29 nM.

Turning to `Cc1c(-c2ccccc2)oc2c(C(=O)NCCCN3CCN(c4ccccc4OCc4no[n+]([O-])c4C)CC3)cccc2c1=O`, the Ki in experiment [8] is 4.7 nM; in experiment [1], 0.16 nM; in experiment [3], 1.6 nM; in experiment [5] it was 4.2 nM; in experiment [7], 53.5 nM. The NO2- (mol/mol) in experiment [4] is 1.11%. Further, the Kb in experiment [6] was 6.17 nM.

With `COc1ccccc1N1CCN(CCCNC(=O)c2cccc3c(=O)c(C)c(-c4ccccc4)oc23)CC1` [UPIDOSIN], the inhibitory constant (Ki) in [9] amounted to 33.3 nM. In addition, in experiment [6], the Kb is 3.8 nM.

Consider `Cc1c(-c2ccccc2)oc2c(C(=O)NCCCN3CCN(c4ccccc4OCc4no[n+]([O-])c4C(N)=O)CC3)cccc2c1=O`, for which the Ki was 1.8 nM in experiment [1]; 15.9 nM in experiment [2]; 1.2 nM in [3]; 20.4 nM in [5]; 359 nM in experiment [7]. The NO2- (mol/mol) in experiment [4] was 5.28%. Also, the Kb in experiment [6] is 10.7 nM.

Source of the values: ChEMBL document CHEMBL1145061, “New potential uroselective NO-donor alpha1-antagonists” (J Med Chem, 2003).
